High-throughput results (PubChem)
The list is not random: actives were taken first. Their share in the collection is about 1.6%.
PKA-R2B act = PKA-R2B complex activation; P22694+P31323; hit rate 0.079% among 340,000; activation, % at 11.4 µM; PKA-R2B holoenzyme dissociation, Cy5-IP20 fluorescence polarization; R2B truncated from residue 108, S112A mutant; 0% DMSO only, 100% 113 µM cGMP;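 active means activation above a cutoff set at the mean over all compounds plus 3 SD, cut at about 18% in these data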;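 further: higher means more holoenzyme dissociation and a rise in polarization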
Target sequence (P31323 whole entry, looked up, other chains not shown, the tested form may be a part): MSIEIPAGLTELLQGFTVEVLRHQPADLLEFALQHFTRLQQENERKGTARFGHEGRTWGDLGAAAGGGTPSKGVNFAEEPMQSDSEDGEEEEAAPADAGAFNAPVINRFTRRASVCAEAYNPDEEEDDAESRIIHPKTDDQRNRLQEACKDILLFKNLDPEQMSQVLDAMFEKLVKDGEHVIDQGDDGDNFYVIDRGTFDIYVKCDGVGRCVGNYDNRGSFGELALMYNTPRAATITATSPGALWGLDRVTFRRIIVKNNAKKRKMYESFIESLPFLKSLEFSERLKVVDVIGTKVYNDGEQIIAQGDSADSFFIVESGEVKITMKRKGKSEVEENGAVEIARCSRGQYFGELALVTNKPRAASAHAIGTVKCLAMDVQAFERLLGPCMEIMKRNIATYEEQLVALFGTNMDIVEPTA
Rev-erbA mod = Rev-erb alpha (human) modulation; P20393; Rev-erbα–FITC-DNA binding, fluorescence polarization, 90 min; activity, % at 10 µM; hit rate 0.79% among 370,000;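 active means activity above about 14%, limit read from the data; passing the limit was not always enough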;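 further: 0% = DMSO wells with 35 nM protein and 100% = DMSO wells with 750 nM protein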
PKA-R1A act = PKA-R1A complex activation. hit rate 0.083% among 340,000. PKA-R1A dissociation, Cy5-IP20 fluorescence polarization; scaled: DMSO 0%, 113 µM cGMP 100%. activation, % at 11.4 µM;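 active means percent activation above the mean of all tested compounds plus 3 SD, cut at about 19% in these data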;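 further: higher means more PKAc released from R1A so a rise in polarization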
NR2E3 ag-1 = NR2E3 (human) agonism; GST-NR2E3/biotin-RetCOR TR-FRET, 1536-well; hit rate 0.12% among 320,000; inhibition of corepressor binding, % at 4.78 µM; Q9Y5X4;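 active means percent inhibition above the cutoff of mean plus 3 SD of all tested compounds, set per screening campaign, cut at about 20% in these data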;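 further: 0% = DMSO wells and 100% = biotin wells as full block of FRET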
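Assay system: NR2E3–RetCOR corepressor complex. Quantity: 1.35 nM GST-NR2E3. Buffer or medium: pH 7.5 Tris-based buffer. Reagent: biotinylated RetCOR corepressor at 7 nM final. Schedule: 5 h at 4 °C. Detection: TR-FRET, emission read at 617 and 671 nm. Replicates: one well per compound, singlicate testing.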
NR2E3 ag-2 = activates human NR2E3 receptor. hit rate 0.35% among 360,000. Q9Y5X4. CHO-S Gal4-NCOR/VP16-NR2E3 two-hybrid, luciferase. inhibition of corepressor binding, % at 3.98 µM. AID 602229;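 active means inhibition above the mean of all tested compounds plus 3 SD, cut at about 70% in these data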;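 further: 0% = DMSO with NR2E3 transfected cells and 100% = cells lacking NR2E3 construct; higher means lower luciferase signal from less NR2E3 corepressor binding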
PG9 Ab binder = small molecules binding HIV-1 gp120 antibody PG9 | TR-FRET gp120-PG9 antibody binding | hit rate 0.43% among 360,000 | inhibition, % at 6.7 µM; in the data active means inhibition above about 8.5%
NR1D1 mod conf = confirmation of modulators of human Rev-erb alpha DNA binding. shares compounds with Rev-erbA mod. Rev-erb alpha FITC-DNA binding, fluorescence polarization, 90 min. activation, % at 25 µM. hit rate 61% among 3,000. AID 1259319;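 active means activation at or above a set limit, or at least 3 SD above the negative control mean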;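 further: 0% = 35 nM protein with DMSO and 100% = 750 nM protein high control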
RORg counter = RORgamma DNA-binding activity, dose-response counter-screen; hit rate 8% among 910; shares compounds with Rev-erbA mod; IC50, µM; purified RORgamma protein-FITC-DNA binding, fluorescence polarization;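 active means Compounds whose fitted half-maximal concentration for disrupting protein-DNA binding is below 10 micromolar; the record names Rev-erb in its text, so the target is in doubt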
* hit, by the source's call; i = inactive; nt = no result shown.

SMILES | PKA-R2B act | Rev-erbA mod | PKA-R1A act | NR2E3 ag-1 | NR2E3 ag-2 | PG9 Ab binder | NR1D1 mod conf | others
CCC[C@H]1[C@@H](OC(=O)NCc2cccc(Cl)c2)CC[C@@]23CCCN2C(=O)CCC[C@@H]13 | nt | 6 | nt | nt | nt | nt | nt
O=C(COc1ccccc1)NC(=S)Nc1ccc2c(c1)Cc1ccccc1-2 | 4 | 77* | -6 | -3 | -10 | -1 | 25*
O=C(Nc1cccc(C(F)(F)F)c1)c1cc(Br)cc2c1OCC2 | 10 | 28* | -1 | -1 | -26 | 0 | 31* | RORg counter=4.5*
CCOC(=O)/C(C#N)=C\C=C1C=CN(C)C=C1 | -5 | 31* | 2 | -18 | -73 | -25 | 28*
CCOC(=O)c1sc(NC(=O)c2ccccc2OC)nc1C | -15 | 40* | -3 | 6 | -32 | -1 | 23*
COc1ccccc1N/C(N)=N/c1nc(CSc2ccc(C)cc2)cc(=O)[nH]1 | -3 | 31* | 1 | 0 | 19 | 1 | 34* | RORg counter=>40
COc1ccc2cc(C(=O)N/N=C/c3sc4ccccc4c3O)ccc2c1 | -2 | 28* | -3 | -1 | -48 | -7 | 27*
Cc1ccc(C2(C(F)(F)F)NC(=O)N3C(=C2C#N)Nc2ccccc23)cc1 (configuration not stated) | -4 | 33* | -7 | 4 | -2 | 0 | 32* | RORg counter=i
COc1ccc(C2Nc3ccccc3C(=O)N2Cc2ccc(C)o2)cc1COc1c(C)cccc1C (configuration not stated) | nt | 3 | nt | nt | nt | nt | nt
COc1ccc(NC(=O)CSc2nnnn2-c2ccc(OC)cc2)cc1 | -6 | -2 | -4 | 0 | -6 | 0 | nt
CN(CC(=O)Nc1ccccc1C(F)(F)F)C(=O)CCc1nc2sc3c(c2c(=O)[nH]1)CCCC3 | -5 | 30* | -8 | 4 | 2 | 5 | 22*
COc1ccc(N2CCN(C(=O)c3ccc(CNS(=O)(=O)c4ccc(C)cc4)cc3)CC2)cc1 | -7 | 1 | 1 | 1 | 43 | 0 | nt
CCNC(=O)Nc1ccc2c(c1)C(=O)N(C)[C@H]1CC[C@H](CC(=O)N[C@H](C)c3ccccc3)O[C@@H]1CO2 | nt | 80* | nt | nt | nt | nt | 55* | RORg counter=>40
O=C(COC(=O)c1cccc(-n2cnnn2)c1)c1ccc(F)cc1 | -8 | -3 | -2 | 0 | -45 | -1 | nt
O=C1c2cccc3c(N4CCCCC4)ccc(c23)C(=O)N1CCO | -3 | 47* | -2 | 5 | -61 | -4 | 33* | RORg counter=>40
Cc1cc2oc(C(=O)Nc3ccc(S(=O)(=O)Nc4ncccn4)cc3)c(C)c2cc1Cl | -3 | 22* | -2 | nt | 5 | 0 | -4
Cc1ccc2c(c1)C1CS(=O)(=O)N(Cc3ccccc3)C(=O)N1C2 (configuration not stated) | nt | -1 | nt | nt | nt | nt | nt
Cc1cc(C)c(NC(=O)COc2ccccc2C(=O)Nc2ccc3c(c2)oc2ccccc23)c(C)c1 | -3 | 32* | -5 | 0 | -36 | 0 | 37* | RORg counter=>40
Cc1ccc(-c2cc(C(=O)NN=Cc3c(O)ccc4ccccc34)[nH]n2)cc1C | nt | 22* | nt | nt | nt | nt | 16*
CCC(C)(C)NC(=O)CN(Cc1ccc2c(c1)OCO2)C(=O)CCC(=O)Nc1nccs1 | 6 | -10 | 2 | 1 | 15 | -1 | nt
C[C@H](O)[C@@H]1C(=O)N2CCc3c([nH]c4c(-c5ccc6c(c5)OCO6)cccc34)[C@@H]2C[C@@H]1N(C)C(=O)c1ccccc1F | nt | 6 | nt | nt | nt | nt | nt
CN(C(=O)CO)c1c(I)c(C(=O)NCC(O)CO)c(I)c(C(=O)NCC(O)CO)c1I (configuration not stated) | nt | -1 | nt | nt | nt | nt | nt
CCN(CC)S(=O)(=O)c1ccc2[nH]cc(C(=O)NCCCN3CCCCC3C)c(=O)c2c1 (configuration not stated) | -4 | 27* | -7 | 5 | -10 | -1 | 2
CC(=O)OCC(=O)[C@@]1(O)[C@H](C)CC2C3CCC4=CC(=O)C=C[C@]4(C)[C@@]3(F)[C@@H](O)C[C@@]21C (some centres not stated) | nt | 4 | nt | nt | nt | nt | nt
C[n+]1c2cc(N)ccc2cc2ccc(N)cc21 | 4 | 51* | 5 | nt | -23 | -8 | 29* | RORg counter=>40
SMILES | PKA-R2B act | Rev-erbA mod | PKA-R1A act | NR2E3 ag-1 | NR2E3 ag-2 | PG9 Ab binder | NR1D1 mod conf | others
Fc1ccc2nc(Nc3nc4c(F)cc(F)cc4s3)sc2c1 | 6 | 53* | 14 | 0 | -46 | 1 | 41* | RORg counter=>40
COc1cccc(C=NNC(=O)CCCC(=O)NN=Cc2cccc(OC)c2)c1 | -4 | 3 | 6 | nt | -5 | -1 | nt
C[n+]1ccc(/C=C/c2c[nH]c3ccc(F)cc23)cc1 | -1 | 125* | 4 | nt | -12 | -17 | 90* | RORg counter=>40
CCC(=O)c1ccc(OCc2ccc(C(=O)c3ccccc3)cc2)cc1 | 5 | 70* | 2 | 2 | -10 | 1 | 149* | RORg counter=>40
COc1ccc2cc(/C=N/NC(=O)CN(c3ccccc3OC)S(=O)(=O)c3ccccc3)c(Cl)nc2c1 | nt | 0 | nt | nt | nt | -2 | nt
O=C(N[C@H](C(=O)N1CCC[C@H]1C(=O)NC1CCCC1)C1CCCCC1)c1ccc(Cl)c(Cl)c1 | nt | 1 | nt | nt | nt | 4 | nt
C[C@@H](/C=C/C(=O)OC(C)(C)C)Sc1ccc(C(C)(C)C)cc1 | nt | -7 | nt | nt | nt | nt | nt
Cc1ccc2nsnc2c1NC(=O)Cc1ccc(Cl)cc1 | 3 | 51* | -4 | -1 | 7 | -2 | 13
CCOc1ccc(C(=O)Nc2ccc(C(F)(F)F)n(C)c2=O)cc1 | -14 | 35* | -19 | 6 | 13 | -2 | 8
C[C@H](O)[C@@H]1CN2CCc3c([nH]c4c(-c5ccc6c(c5)OCO6)cccc34)[C@@H]2C[C@@H]1N(C)C(=O)c1ccccc1F | nt | 1 | nt | nt | nt | nt | nt
CN(C)S(=O)(=O)N1C(=O)c2ccccc2C1=O | 8 | -5 | -9 | -2 | -3 | 0 | nt
Cc1cc(OCC(C)CN2CCC(C(O)(c3ccccc3)c3ccccc3)CC2)ccc1Br (configuration not stated) | nt | 3 | nt | nt | nt | nt | nt
CCCC1(c2ccccc2)NC(=O)N(CC(=O)Nc2cc(C)on2)C1=O (configuration not stated) | 3 | 0 | 4 | 2 | -3 | 0 | nt
Cc1cccc(C(=O)N[C@H](C(=O)Nc2nnc(C3CC3)s2)C(C)C)c1 | 0 | -5 | -10 | -4 | 15 | -1 | nt
CN1Cc2nnn(Cc3ccccc3)c2-c2ccccc2S1(=O)=O | nt | 0 | nt | nt | nt | nt | nt
Cc1ccc(C(=O)Nc2ccc3ccccc3c2)cc1 | -6 | 3 | -5 | 0 | -90 | 0 | nt
COc1ccccc1-c1nc(-c2ccccn2)no1 | -1 | -3 | 3 | 4 | -103 | -1 | nt
CCN(CC)c1ccc(/C=C(\C#N)C(=O)c2ccc(Br)cc2)cc1 | -6 | 59* | -4 | -11 | 0 | -3 | 70* | RORg counter=>40
O=C1c2cccc3c(O)ccc(c23)C(=O)N1c1ccc(Cl)cc1 | 1 | 60* | -2 | 0 | 17 | 0 | 53* | RORg counter=9.4*
